Test results as given in ChEMBL document CHEMBL4257587 (J Med Chem, 2018).
≈ marks a conversion by molar mass, not a printed value. Calls of active or inactive are those of the source.

Assays:
[1] = system: Mycobacterium tuberculosis; experiment: Antimycobacterial activity against Mycobacterium tuberculosis H37Rv ATCC 25618 after 6 days by resazurin-based assay; format: functional; details: H37Rv ATCC 25618, 144 h
[2] = system: Mycobacterium tuberculosis; experiment: Antibacterial activity against Mycobacterium tuberculosis H37Rv infected in C57BL/6 mouse assessed as reduction in colony forming units administered orally once daily for 8 days starting following day after infection and measured at 24 hrs post last dose relative to untreated control; format: functional
In short: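 Female C57BL/6 mice, 8−10 weeks old, infected intratracheally with 100 000 CFU of H37Rv. Oral dosing once daily for 8 days began 1 day post-infection. Lungs were harvested 24 h after the last dose, homogenised and plated on 7H11 with 10% OADC and 0.4% charcoal for 18 days at 37 °C. Log10 CFU was fitted to a sigmoidal dose-response curve, and ED99 was defined as a 2-log CFU drop versus untreated.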

[3] = physchem; details: buffer, pH 7.4
[4] = Intrinsic clearance in mouse liver microsomes at 0.5 uM preincubated with NADPH and measured up to 30 mins by LC-MS/MS analysis; format: ADME, microsome
[5] = system: HepG2; experiment: cells; format: ADME, cell-based; details: Homo sapiens, HepG2, 48 h
[6] = Intrinsic clearance in human liver microsomes at 0.5 uM preincubated with NADPH and measured up to 30 mins by LC-MS/MS analysis; format: ADME, microsome
[7] = system: HepG2; experiment: Cytotoxicity against human HepG2 cells assessed as effect on mitochondrial membrane potential after 48 hrs by TMRM-staining based cell health assay; format: ADME; details: HepG2, 48 h
[8] = system: HepG2; experiment: Cytotoxicity against human HepG2 cells assessed as effect on membrane permeability after 48 hrs by TOTO-3 iodide-staining based cell health assay; format: ADME; details: HepG2, 48 h

Compound | MIC90 [1] [µM] | Activity [2] | solubility kinetic at 1 h [3] [µM] | CLH [4] [mL/min/g] | IC50 [5] [µM] | CLH [6] [mL/min/g] | IC50 [7] [µM] | IC50 [8] [µM]
O=C(Nc1ccc2c(c1)OCCO2)N1CCC2(CC1)OCCc1sccc12 | > 10 | – | – | – | – | – | – | –
NNC(=O)c1ccncc1 | – | Active | – | – | – | – | – | –
CC(C)(C)c1ccc(CN2CCC3(CC2)OCCCO3)cc1 | 2.5 (≈ 0.759 µg/mL) | – | 374 (≈ 113 µg/mL) | 13.5 | > 200 | 1.4 | > 200 | > 200
CN1CCCC2(CCN(Cc3ccc(Oc4ccc(OC(F)(F)F)cc4)cc3)CC2)C1 | 2.5 (≈ 1.09 µg/mL) | – | 205 (≈ 89.1 µg/mL) | – | 6.9 | – | 12.2 | 8
c1ccc2c(c1)CCOC21CCN(Cc2ccc3c(c2)OCCO3)CC1 | 0.94 (≈ 0.33 µg/mL) | – | – | – | – | – | – | –
FC(F)(F)Oc1ccc(Oc2ccc(CN3CCC4(CCCO4)CC3)cc2)cc1 | 1.3 (≈ 0.53 µg/mL) | – | – | 0.6 | 96.9 | 1.5 | 141 | 133
c1ccc2oc(CN3CCC4(CC3)OCCc3sccc34)cc2c1 | 2.7 (≈ 0.917 µg/mL) | – | – | – | – | – | – | –
FC(F)(F)Oc1ccc(Oc2ccc(CN3CCC4(CC3)OCCCO4)cc2)cc1 | 0.65 (≈ 0.275 µg/mL) | – | 53 (≈ 22.4 µg/mL) | < 0.5 | 26.3 | < 0.5 | 28.8 | 25.7
COc1ccc2c(c1)CCOC21CCN(Cc2ccc3c(c2)OCCO3)CC1 | > 10 | – | – | – | – | – | – | –
O=C(c1ccc2c(c1)OCCO2)N1CCC2(CC1)OCCc1sccc12 | > 80 | – | – | – | – | – | – | –
Cc1ccccc1CN1CCC2(CC1)OCCc1sccc12 | > 5 | – | – | – | – | – | – | –
c1ccc(CN2CCC3(CC2)OCCc2sccc23)cc1 | > 5 | – | – | – | – | – | – | –
c1ccc2c(CN3CCC4(CC3)OCCc3sccc34)c[nH]c2c1 | 0.94 (≈ 0.318 µg/mL) | – | – | 7 | – | 3.1 | – | –
CC(C)(C)c1ccc(CN2CCC3(CCOCC3)CC2)cc1 | 5 (≈ 1.51 µg/mL) | – | ≥ 399 | 2.25 | > 200 | 0.95 | > 200 | > 200
Cc1cc(CN2CCC3(CC2)OCCc2sccc23)c(C)n1-c1ccc(F)cc1 | 3 (≈ 1.23 µg/mL) | – | – | – | – | – | – | –
c1cc2c(s1)CCOC21CCN(Cc2ccc3c(c2)CCCO3)CC1 | 0.23 (≈ 0.0818 µg/mL) | – | – | > 30 | – | 2.9 | – | –
c1ccc2c3c([nH]c2c1)C1(CCN(Cc2ccc4c(c2)OCCO4)CC1)OCC3 | 93 (≈ 36.3 µg/mL) | – | – | – | – | – | – | –
COc1ccc(-n2c(C)cc(CN3CCC4(CC3)OCCc3sccc34)c2C)cc1 | 3 (≈ 1.27 µg/mL) | – | – | – | – | – | – | –
Cc1ccc(CN2CCC3(CC2)OCCc2sccc23)cc1C | 0.08 (≈ 0.0262 µg/mL) | – | – | > 30 | – | 18.9 | – | –
c1cc2c(s1)CCOC21CCN(Cc2ccc3c(c2)OCCO3)C1 (configuration not stated) | > 5 | – | – | – | – | – | – | –
c1cc2c(s1)CCOC21CCN(Cc2ccc3c(c2)CCCC3)CC1 | 0.02 (≈ 0.00707 µg/mL) | – | – | > 30 | – | 22.6 | – | –
O=C1OCCC12CCN(Cc1ccc(Oc3ccc(OC(F)(F)F)cc3)cc1)CC2 | > 5 | – | 121 (≈ 51 µg/mL) | – | 74.1 | – | > 200 | 75.9
CC1(CCNCc2ccc3c(c2)OCCO3)OCCc2sccc21 (configuration not stated) | > 5 | – | – | – | – | – | – | –
c1ccc2oc(CN3CCC4(CC3)OCCc3ccsc34)cc2c1 | > 100 | – | – | – | – | – | – | –

Compound | MIC90 [1] [µM] | Activity [2] | solubility kinetic at 1 h [3] [µM] | CLH [4] [mL/min/g] | IC50 [5] [µM] | CLH [6] [mL/min/g] | IC50 [7] [µM] | IC50 [8] [µM]
c1cc2c(s1)CCOC21CCN(Cc2cnc3c(c2)OCCO3)CC1 | > 5 | – | – | – | – | – | – | –
FC(F)(F)Oc1ccc(Oc2ccc(CN3CCC4(CCNC4)CC3)cc2)cc1 | > 5 | – | 117 (≈ 47.6 µg/mL) | – | 4.9 | – | 6.6 | 5.7
Cc1cc(CN2CCC3(CC2)OCCc2sccc23)c(C)n1-c1cccnc1 | 14 (≈ 5.51 µg/mL) | – | – | – | – | – | – | –
Cc1cc(CN2CCC3(CC2)OCCc2sccc23)c(C)n1-c1ccccc1 | 3 (≈ 1.18 µg/mL) | – | – | – | – | – | – | –
FC(F)(F)Oc1ccc(Oc2ccc(CN3CCCCC3)cc2)cc1 | > 5 | – | 156 (≈ 54.8 µg/mL) | – | 44.2 | – | 49.5 | 46.3
CC(c1ccc(C(F)(F)F)cc1)N1CCC2(CC1)OCCc1sccc12 (configuration not stated) | 0.63 (≈ 0.24 µg/mL) | – | – | 18.1 | – | 4.6 | – | –
FC(F)(F)Oc1ccc(Oc2ccc(CN3CCC4(CCCCO4)CC3)cc2)cc1 | 0.31 (≈ 0.131 µg/mL) | – | < 1 | 1.2 | 38.7 | 1.7 | 46.3 | 43.7
CC(C)(C)c1ccc(CN2CCC3(CC2)OCCCCO3)cc1 | 5 (≈ 1.59 µg/mL) | – | 194 (≈ 61.6 µg/mL) | 27 | 166 | 4.1 | 170 | > 200
c1cc2c(s1)CCOC2CCNCc1ccc2c(c1)OCCO2 (configuration not stated) | > 5 | – | – | – | – | – | – | –
Cc1ccc(CN2CCC3(CC2)OCCc2sccc23)[nH]1 | > 5 | – | – | 28.7 | – | 4.1 | – | –
FS(F)(F)(F)(F)c1ccc(CN2CCC3(CC2)OCCc2sccc23)cc1 | 0.14 (≈ 0.0596 µg/mL) | – | – | 18.2 | – | 3 | – | –
Cn1cc(CN2CCC3(CC2)OCCc2sccc23)c2ccccc21 | 0.63 (≈ 0.222 µg/mL) | – | – | > 30 | – | 4.5 | – | –
c1cc2c(s1)CCOC21CCNCC1 | > 5 | – | – | – | – | – | – | –
Cc1ccc(CN2CCC3(CC2)OCCc2sccc23)cc1 | 0.2 (≈ 0.0627 µg/mL) | – | – | > 30 | – | 22.5 | – | –
FC(F)(F)Oc1ccc(Oc2ccc(CN3CCC4(CCCCC4)CC3)cc2)cc1 | 0.1 (≈ 0.0419 µg/mL) | – | < 1 | 2.8 | 25.9 | 0.5 | 21.8 | 28.3
CC(C)(C)c1ccc(CN2CCC3(CC2)OCCc2sccc23)cc1 | 0.02 (≈ 0.00711 µg/mL) | – | – | > 30 | – | 9.9 | – | –
O=S(=O)(c1ccc2c(c1)OCCO2)N1CCC2(CC1)OCCc1sccc12 | > 10 | – | – | – | – | – | – | –
CC(C)(C)c1ccc(CN2CCC3(CCCOC3)CC2)cc1 | 0.63 (≈ 0.19 µg/mL) | – | 363 (≈ 109 µg/mL) | 48 | > 200 | 7.3 | > 200 | > 200
Clc1ccc2c(CN3CCC4(CC3)OCCc3sccc34)c[nH]c2c1 | 0.31 (≈ 0.116 µg/mL) | – | – | 10.3 | – | 1.3 | – | –
Cc1cccc(CN2CCC3(CC2)OCCc2sccc23)c1 | 0.63 (≈ 0.197 µg/mL) | – | – | > 30 | – | 5.2 | – | –
FC(F)(F)Oc1ccc(Oc2ccc(CN3CCC4(CC3)OCCO4)cc2)cc1 | > 5 | – | 52 (≈ 21.3 µg/mL) | – | 46.9 | – | 53.8 | 49.8
CN1C(=O)C=CCC12CCN(Cc1ccc(Oc3ccc(OC(F)(F)F)cc3)cc1)CC2 | > 5 | – | 87 (≈ 38.8 µg/mL) | – | 39.4 | – | 36.3 | 29.2
Cc1cc(CN2CCC3(CC2)OCCc2sccc23)c(C)n1-c1ccccn1 | 14 (≈ 5.51 µg/mL) | – | – | – | – | – | – | –
